We go through 11 compounds from ChEMBL document CHEMBL3085681, “Synthesis of novel 1,2,3-triazole based benzoxazolinones: their TNF-α based molecular docking with in-vivo anti-inflammatory, antinociceptive activities and ulcerogenic risk evaluation” (Eur J Med Chem, 2013).

Series [1] concerns Rattus norvegicus. Briefly: Antinociceptive activity in albino Wistar rat assessed as thermal-stimulus induced tail flick latency at 0.05 mmol/kg, po after 120 mins (reference value: 2.38 +/- 0.11 mins). In kind it is functional. (In hot-plate and tail-flick tests a longer latency is read as antinociception.)
In series [2] the test system is Rattus norvegicus. As to the kind of experiment: Ulcerogenicity in albino Wistar rat assessed as gastric deep mucosal damage at 0.15 mmol/kg, po by hematoxylin and eosin staining-based assay. In kind it is toxicity, organism-based, Stomach. Particulars: in vivo.
Series [3] concerns Rattus norvegicus. As to the kind of experiment: Ulcerogenicity in albino Wistar rat assessed as gastric superficial mucosal damage at 0.15 mmol/kg, po by hematoxylin and eosin staining-based assay. Particulars: in vivo. In kind it is toxicity, organism-based, Stomach.
For series [4], the target named is Prostaglandin G/H synthase 1 (Homo sapiens, UniProt P23219). Briefly: Inhibition of COX1 (unknown origin).
Series [5] concerns Rattus norvegicus. As to the kind of experiment: Antinociceptive activity in albino Wistar rat assessed as thermal-stimulus induced tail flick latency at 0.05 mmol/kg, po after 30 mins (reference value: 2.22 +/- 0.20 mins). In kind it is functional.
The species entered for a further series is Homo sapiens. Briefly: Selectivity index, ratio of IC50 for COX1 (unknown origin) to IC50 for human recombinant COX2.
Series [6] has as its system Rattus norvegicus. Briefly: Antiinflammatory activity in albino Wistar rat assessed as inhibition of carrageenan-induced hind paw edema at 0.05 mmol/kg, po administered 1 hr prior to carrageenan challenge by plethysmometric analysis. In kind it is functional, organism-based. The following applies: TDE = time-dependent effect. The method, boiled down:
(§1)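 Oedema raised by s.c. injection of 0.1 ml of freshly prepared 1% carrageenan in saline into the right hind paw. Test agents given orally at 0.05 mmol/kg, 1 h before carrageenan; saline vehicle control. Paw volume read by plethysmometer at 3 h and 5 h.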

The subject of series [7] is Rattus norvegicus. As to the kind of experiment: Antiinflammatory activity in albino Wistar rat assessed as inhibition of carrageenan-induced hind paw edema at 0.05 mmol/kg, po administered 1 hr prior to carrageenan challenge measured after 3 hrs by plethysmometric analysis relative to control. In kind it is functional. The method, boiled down: as §1
(In the carrageenan paw model, swelling and tenderness develop within hours.)

Series [8] concerns Rattus norvegicus. Briefly: Antinociceptive activity in albino Wistar rat assessed as thermal-stimulus induced tail flick latency at 0.05 mmol/kg, po after 60 mins (reference value: 2.54 +/- 0.05 mins). The format is functional.
For series [9], the system named is Rattus norvegicus. Briefly: Ulcerogenicity in albino Wistar rat assessed as gastric surface epithelial damage at 0.15 mmol/kg, po by hematoxylin and eosin staining-based assay. The format is toxicity, organism-based, Stomach. Particulars: in vivo.
The target of series [10] is T1, Prostaglandin G/H synthase 2 (Homo sapiens, UniProt P35354).
T1 sequence (P35354 whole entry): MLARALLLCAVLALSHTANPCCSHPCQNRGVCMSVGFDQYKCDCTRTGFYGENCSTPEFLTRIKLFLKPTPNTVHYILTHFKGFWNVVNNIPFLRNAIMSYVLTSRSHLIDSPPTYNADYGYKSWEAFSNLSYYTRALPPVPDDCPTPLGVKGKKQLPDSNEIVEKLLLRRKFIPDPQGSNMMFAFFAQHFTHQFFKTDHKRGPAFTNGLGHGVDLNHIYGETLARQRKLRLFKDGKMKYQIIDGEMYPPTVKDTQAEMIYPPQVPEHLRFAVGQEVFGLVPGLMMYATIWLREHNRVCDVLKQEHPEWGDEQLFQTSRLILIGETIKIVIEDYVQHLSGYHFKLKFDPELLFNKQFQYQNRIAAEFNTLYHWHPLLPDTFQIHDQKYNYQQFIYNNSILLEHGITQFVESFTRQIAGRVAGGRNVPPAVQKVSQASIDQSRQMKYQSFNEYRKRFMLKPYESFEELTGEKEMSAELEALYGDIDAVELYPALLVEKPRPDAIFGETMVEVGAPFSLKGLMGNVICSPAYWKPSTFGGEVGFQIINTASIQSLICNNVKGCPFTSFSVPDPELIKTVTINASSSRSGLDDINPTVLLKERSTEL
As to the kind of experiment: Inhibition of human recombinant COX2 expressed in insect cell expression system using TMPD and arachidonic acid as substrate incubated for 1 min prior to substrate addition by spectrophotometry.

Series [11] concerns Rattus norvegicus. Briefly: Ulcerogenicity in albino Wistar rat assessed as gastric muscular layer damage at 0.15 mmol/kg, po by hematoxylin and eosin staining-based assay. The following applies: in vivo. The format is toxicity, organism-based, Stomach.
Series [12] deals with Rattus norvegicus. As to the kind of experiment: Antiinflammatory activity in albino Wistar rat assessed as inhibition of carrageenan-induced hind paw edema at 0.05 mmol/kg, po administered 1 hr prior to carrageenan challenge measured after 5 hrs by plethysmometric analysis relative to control. In kind it is functional. The method, boiled down:
as §1

A short description of series [13]: Antiinflammatory activity in macrophages (unknown origin) assessed as inhibition of TNF-alpha secretion incubated for 2 hrs by ELISA relative to control. In kind it is functional, Macrophage. The method, boiled down:
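Macrophages grown in RPMI 1640 with 10% FBS, glutamine and penicillin/streptomycin, plated at 2 × 10^6 cells/mL. Pre-treated with cytochalasin D (2.5 µM per 10^6 cells) for 30 min, kept on throughout. Cells exposed to varying compound concentrations. TNF-α in supernatants measured by sandwich ELISA with TMB read at 450 nm, quantified against the kit standard.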
(An ELISA detects its analyte on a solid surface through an enzyme-linked reagent.)

Another series relates to Mus musculus. As to the kind of experiment: Antinociceptive activity in mouse assessed as inhibition of acetic acid-induced writhing at 0.05 mmol/kg, po administered 30 mins prior to acetic acid-challenge measured after 20 mins relative to control. In kind it is functional. An outline of the steps:
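Writhing in mice by the Koster method. Six animals per group, compound given orally at 0.05 mmol/kg 30 min before i.p. 0.6% (v/v) acetic acid (80 mg/kg). Total writhes counted over 20 min after acetic acid injection.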

As usually defined, the IC50 is the concentration that inhibits the measured activity by half. A word on the inhibition in vivo: it is the relative decrease from the control value, in per cent.

Structures are written as SMILES. Calls of active or inactive are those of the source. The calls are words filed in the database; no cut-off is given here.

Sequence of Prostaglandin G/H synthase 1 (P23219 whole entry): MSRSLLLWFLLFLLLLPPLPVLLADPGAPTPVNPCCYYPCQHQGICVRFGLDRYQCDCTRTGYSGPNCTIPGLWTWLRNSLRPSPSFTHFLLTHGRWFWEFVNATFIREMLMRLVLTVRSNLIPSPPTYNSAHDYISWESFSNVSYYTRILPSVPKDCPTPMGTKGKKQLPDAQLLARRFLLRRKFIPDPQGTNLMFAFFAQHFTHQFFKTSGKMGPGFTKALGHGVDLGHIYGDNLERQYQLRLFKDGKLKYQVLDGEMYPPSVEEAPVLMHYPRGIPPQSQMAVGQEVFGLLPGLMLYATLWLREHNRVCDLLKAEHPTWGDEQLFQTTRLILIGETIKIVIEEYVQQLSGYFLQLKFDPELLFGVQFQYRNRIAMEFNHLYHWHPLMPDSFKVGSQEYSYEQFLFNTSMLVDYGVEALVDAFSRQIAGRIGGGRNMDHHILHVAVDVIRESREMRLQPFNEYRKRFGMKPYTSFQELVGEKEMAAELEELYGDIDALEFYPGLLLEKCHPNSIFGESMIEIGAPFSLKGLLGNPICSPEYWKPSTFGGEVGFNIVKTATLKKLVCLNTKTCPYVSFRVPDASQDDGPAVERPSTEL

Consider `Cc1ccc2c(c1)oc(=O)n2Cc1cn(-c2ccccc2Cl)nn1`, for which the values for the Time in the series with Rattus norvegicus [1], in the series on Rattus norvegicus [5] and in the series on Rattus norvegicus [8] were 2.56 min, 2.18 min and 2.44 min, respectively. Further, the Activity entry in the series with Rattus norvegicus [2], in the series with Rattus norvegicus [3], in the series with Rattus norvegicus [9] and in the series on Rattus norvegicus [11] was “Non-toxic” throughout. The IC50 in series [4] is 207 µM; in [10] it was 3.6 µM. Also, the Ratio IC50 in the series filed under Homo sapiens came out at 57.6. Also, in the series on Rattus norvegicus [6], the inhibition entry was “tde”. The inhibition in vivo at 50 µmol/kg in the series on Rattus norvegicus [7] was determined as 71.8%; in the series on Rattus norvegicus [12], 72.9%.

For `O=c1oc2ccc(Cl)cc2n1Cc1cn(-c2ccccc2F)nn1`, the Time with Rattus norvegicus [1] is recorded as 2.64 min; in the series with Rattus norvegicus [5], 2.88 min; in the series on Rattus norvegicus [8], 2.78 min. The Activity result in the series on Rattus norvegicus [2], in the series on Rattus norvegicus [3], in the series on Rattus norvegicus [9] and in the series on Rattus norvegicus [11] was “Non-toxic” in each case. Also, the IC50 in series [4] came out at 138 µM; in series [10], 3.1 µM. In addition, the Ratio IC50 in the series filed under Homo sapiens stood at 44.6.

Turning to `CCOc1ccc(-n2cc(Cn3c(=O)oc4ccccc43)nn2)cc1`, the inhibition entry in the series with Rattus norvegicus [7] and in the series with Rattus norvegicus [12] was “Active” throughout.

`Cc1ccc2c(c1)oc(=O)n2Cc1cn(-c2ccc(Cl)cc2)nn1`: the Time turned out to be 3.34 min in the series with Rattus norvegicus [1], 3.08 min in the series on Rattus norvegicus [5] and 3.22 min in the series with Rattus norvegicus [8]. Besides, the Activity entry with Rattus norvegicus [2], with Rattus norvegicus [3], in the series on Rattus norvegicus [9] and in the series on Rattus norvegicus [11] was “Non-toxic” throughout. The figures for the IC50 in [4] and in [10] were 389 µM and 5.6 µM, respectively. Also, the Ratio IC50 in the series filed under Homo sapiens turned out to be 69.5. The values for the inhibition in vivo at 50 µmol/kg in the series on Rattus norvegicus [7] and with Rattus norvegicus [12] were 74% and 76.7%, respectively.

Regarding `O=c1oc2ccccc2n1Cc1cn(-c2cccc([N+](=O)[O-])c2)nn1`, the inhibition result in the series on Rattus norvegicus [7] and in the series on Rattus norvegicus [12] was “inactive” in each case.

In the case of `Cc1ccc2oc(=O)n(Cc3cn(-c4ccc(Br)cc4)nn3)c2c1`, the Time came to 2.88 min in the series on Rattus norvegicus [1], 2.62 min in the series on Rattus norvegicus [5] and 2.74 min in the series on Rattus norvegicus [8]. Also, the Activity entry in the series on Rattus norvegicus [2], in the series with Rattus norvegicus [3], with Rattus norvegicus [9] and in the series on Rattus norvegicus [11] was “Non-toxic” each time. Further, the figures for the IC50 in series [4] and in series [10] were 188 µM and 2.78 µM, respectively. In addition, in series [13], the “inhibition (INH)” value worked out at 50.95%. In addition, in the series filed under Homo sapiens, the Ratio IC50 was 67.7. In the series with Rattus norvegicus [6], the inhibition entry is “tde”. Also, the values for the inhibition in vivo at 50 µmol/kg in the series with Rattus norvegicus [7], in the series on Mus musculus and with Rattus norvegicus [12] were 73.2%, 41.8% and 74.8%, respectively.

Turning to `COc1ccc2c(c1)c(CC(=O)O)c(C)n2C(=O)c1ccc(Cl)cc1` [INDOMETHACIN], the figures for the Time in the series with Rattus norvegicus [1], in the series with Rattus norvegicus [5] and in the series on Rattus norvegicus [8] were 3.54 min, 3.12 min and 3.68 min, respectively. Also, the Activity entry with Rattus norvegicus [2], with Rattus norvegicus [3], with Rattus norvegicus [9] and in the series with Rattus norvegicus [11] was “Toxic” each time. The “inhibition (INH)” value in series [13] was determined as 64.01%. Further, the inhibition in vivo at 50 µmol/kg worked out at 79.1% in the series on Rattus norvegicus [7], 44.7% in the series with Mus musculus and 82.2% with Rattus norvegicus [12].

Consider `COc1ccc(-n2cc(Cn3c(=O)oc4ccccc43)nn2)cc1`, for which the inhibition result with Rattus norvegicus [7] and in the series on Rattus norvegicus [12] was “Active” throughout.

`O=c1oc2ccccc2n1Cc1cn(-c2cccnc2)nn1`: the inhibition result with Rattus norvegicus [7] and in the series with Rattus norvegicus [12] was “Active” throughout.

Take `O=c1oc2ccc(Cl)cc2n1Cc1cn(-c2ccc(Cl)cc2)nn1`: the Activity result with Rattus norvegicus [2], with Rattus norvegicus [3], with Rattus norvegicus [9] and in the series on Rattus norvegicus [11] was “Non-toxic” each time. The concentration for half-maximal inhibition (IC50) in [4] was 111 µM; in series [10] it was 2.7 µM. Besides, the Ratio IC50 in the series listed under Homo sapiens was 41.2. In addition, the inhibition in vivo at 50 µmol/kg with Rattus norvegicus [7] is 67.4%; with Rattus norvegicus [12] it was 65.1%.

For `Cc1ccc2c(c1)oc(=O)n2Cc1cn(-c2ccc(F)cc2)nn1`, the Time was 3.36 min in the series with Rattus norvegicus [1], 3.1 min with Rattus norvegicus [5] and 3.24 min with Rattus norvegicus [8]. The Activity result in the series on Rattus norvegicus [2], in the series on Rattus norvegicus [3], with Rattus norvegicus [9] and with Rattus norvegicus [11] was “Non-toxic” in each case. Moreover, the 50% inhibitory concentration (IC50) was determined as 175 µM in [4] and 2.4 µM in [10]. For the same compound, in the series listed under Homo sapiens, the Ratio IC50 came to 72.8. The values for the inhibition in vivo at 50 µmol/kg in the series on Rattus norvegicus [7] and in the series with Rattus norvegicus [12] were 81.4% and 80.6%, respectively.
